Screening data: PubChem BioAssay, The Scripps Research Institute Molecular Screening Center
Rows were chosen to be rich in hits. Some 3.1% of all compounds tested hit in one or more screens of this group.
GalR3 antag: GalR3 antagonists in HEK293 cells, primary screen, cell-based, fluorescence readout | HEK293 GalR3-CNG cAMP membrane potential fluorescence; galR3 body fused to GalR1 C-terminus | inhibition, % at 3 µM | actives 0.44% (n = 360,000) | AID 651719, 2012;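 active means inhibition above the screen-wide average plus 3 SD, cut at about 13% in these data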;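 further: forskolin and galanin both at EC90 stimulate the cells; cAMP rise reported by CNG channel membrane potential dye signal; 0% = forskolin plus galanin with DMSO and 100% = forskolin alone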
Target sequence (O60755 1-299 limits assumed): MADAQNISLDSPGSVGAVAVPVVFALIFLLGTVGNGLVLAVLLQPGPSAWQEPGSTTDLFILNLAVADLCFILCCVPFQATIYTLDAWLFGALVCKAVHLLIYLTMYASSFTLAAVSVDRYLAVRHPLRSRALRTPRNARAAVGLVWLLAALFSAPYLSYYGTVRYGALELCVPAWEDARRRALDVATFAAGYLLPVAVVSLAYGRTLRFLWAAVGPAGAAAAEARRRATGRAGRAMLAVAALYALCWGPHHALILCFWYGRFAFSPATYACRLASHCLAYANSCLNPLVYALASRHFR
OX1R antag-1: OX1R (HCRTR1) antagonists, primary screen, fluorescence, CHO/OX1R cells, Fluo-8 calcium, orexin A; actives 0.43% (n = 330,000); inhibition, % at 5 µM; Orexin/Hypocretin receptor type 1 (Homo sapiens), O43613; Fluo-8 calcium fluorescence;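 active means inhibition above its plate's threshold, mean inhibition of all tested compounds on the plate plus 3 SD, cut at about 37% in these data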;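 further: 0% = orexin A challenge wells and 100% = SB-334867-A antagonist wells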
CHO parental Ca: ATP-evoked calcium signal inhibitors, parental CHO, primary screen, counter-screen for OX1R antagonist project, cell-based, fluorescence, Fluo-8 calcium dye | parental CHO-K1, ATP-induced calcium, Fluo-8 fluorescence | inhibition, % at 5.6 µM | actives 0.63% (n = 330,000) | AID 463079, 2010;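 active means inhibition above that plate's mean sample inhibition plus 3 SD, cut at about 26% in these data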;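 further: 0% = ATP-challenged DMSO wells and 100% = DMSO wells without ATP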
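test system = CHO parental line | reagent = ATP stimulus | measured by = intracellular calcium via Fluo-8 no-wash fluorescent dye | control set = ATP and no-ATP DMSO wells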
OX1R antag-2: antagonists of human orexin 1 receptor (OX1R). Orexin/Hypocretin receptor type 1 (Homo sapiens), O43613. OX1R-expressing cells, FRET antagonist read-out. inhibition, % at 6.6 µM. actives 1.8% (n = 330,000). AID 485270, 2010; in the data active means inhibition mostly above about 38%, no sharp cut-off; inactive means mostly below about 40%;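 further: 0% = agonist challenge alone and 100% = reference antagonist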
GPR7 antag: GPR7 receptor antagonists, primary screen, cell-based, fluorescence, single concentration. GPR7-expressing cells, fluorescence antagonist assay. inhibition, % at 4.4 µM. actives 1.1% (n = 290,000). AID 1861, 2009. Neuropeptides B/W receptor type 1 (Homo sapiens), P48145; in the data active means inhibition above about 16%, passing the limit was not always enough;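 further: cells stimulated with the agonist NPW; 0% = agonist with vehicle and 100% = vehicle without agonist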
Target sequence (P48145 whole entry, looked up): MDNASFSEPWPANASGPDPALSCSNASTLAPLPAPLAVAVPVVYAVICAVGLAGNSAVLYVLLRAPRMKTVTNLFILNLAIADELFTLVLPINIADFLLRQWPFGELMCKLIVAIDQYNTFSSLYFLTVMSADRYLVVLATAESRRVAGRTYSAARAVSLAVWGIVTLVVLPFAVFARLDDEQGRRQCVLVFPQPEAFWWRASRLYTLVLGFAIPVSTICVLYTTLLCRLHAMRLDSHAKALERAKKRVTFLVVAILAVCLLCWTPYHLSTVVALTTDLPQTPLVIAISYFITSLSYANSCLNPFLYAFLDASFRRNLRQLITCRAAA
GPR7 antag conf: GPR7 receptor antagonists, confirmation, cell-based, fluorescence, single concentration | shares compounds with GPR7 antag | GPR7-expressing cells, calcium fluorescence antagonist mode | inhibition, % at 4.4 µM | actives 52% (n = 2,400) | AID 1952, 2009; in the data active means inhibition above about 24%;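 further: stimulated with the GPR7 agonist NPW; 0% = agonist plus vehicle and 100% = vehicle alone without agonist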
MCHR1 antag: MCHR1 antagonists in cells, counter-screen for GPR7 antagonist project, cell-based, fluorescence, human; shares compounds with GPR7 antag; MCHR1-expressing cells, fluorescence antagonist assay; inhibition, % at 4.4 µM; actives 62% (n = 2,400); in the data active means inhibition above about 22%;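 further: 0% = vehicle with agonist and 100% = vehicle without agonist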
The depositor's hits bear a star; x = not tested or not shown; ! = a repeat was not active.

SMILES	GalR3 antag	OX1R antag-1	CHO parental Ca	OX1R antag-2	GPR7 antag	GPR7 antag conf	MCHR1 antag
O=C(c1csc2c1CCCC2)N1CCN(c2ccccc2)CC1	-1.4	-19.1	-16.2	11.0	34.6*	23.5	12.4
O=C(Nc1ccccc1)Nc1ccc(Cl)c([N+](=O)[O-])c1	-2.0	5.2	10.0	32.9	26.1*	58.5*	64.6*
CCCS(=O)(=O)c1ccc(COC(=O)Cc2ccc([N+](=O)[O-])cc2)cc1	-7.3	-7.7	3.6	24.4	28.1*	25.4*	24.8*
CC(=O)c1cccc(NC(=O)c2ccc(N(C)S(=O)(=O)c3ccc(C)cc3)cc2)c1	-2.2	9.3	4.3	18.0	30.5*	5.1	37.5*
COc1ccc(CC(=O)NC(=S)Nc2ccc(S(=O)(=O)NC(C)(C)C)cc2)cc1	1.0	23.0	16.7	4.5	48.7*	72.4*	69.8*
COc1ccc(NC(=O)CN2C(=O)C(=O)N(C3CCCC3)C2=O)c(OC)c1	-3.9	-6.6	0.1	-1.4	x	x	x
COc1cc(NC(=O)Nc2cccc([N+](=O)[O-])c2)cc(OC)c1	-1.9	35.4	27.5	52.2	28.4*	5.5	73.9*
COc1ccc(CCNC(=O)Nc2cccc([N+](=O)[O-])c2)cc1	-2.7	18.2	19.2	24.0	10.4	x	x
COc1ccc(CCNC(=O)c2c(Cl)ccc(Cl)c2OC)cc1OC	-9.5	-15.0	-12.6	28.1	-2.0	x	x
CCCCn1c(N)c(N(Cc2ccccc2OC)C(=O)c2ccc(N3CCCC3=O)cc2)c(=O)[nH]c1=O	0.0	-20.5	-8.5	14.0	x	x	x
COc1cc(NC(=O)CN2CCN(S(=O)(=O)/C=C/c3ccccc3)CC2)cc(OC)c1OC	-1.4	-32.8	-24.6	4.1	x	x	x
NC(=O)N/N=C/c1coc2ccc(O)cc2c1=O	-6.8	-12.8	-2.5	32.0	21.4*	4.7	4.3
Clc1cccc(CON/C=N/c2ncnc3sccc23)c1	1.6	2.4	-8.6	82.2*	36.8*	13.9	39.9*
CN(Cc1ccccc1)C(=O)c1ccccc1-c1ccccc1	-9.7	-26.7	-7.2	16.8	68.8*	-12.6	10.8
CC(C)CNc1ccc2c(c1)OC[C@H](C)NS2(=O)=O	-6.2	x	x	x	x	x	x
O=[N+]([O-])c1ccc(N2CCN(c3cccc(Cl)c3)CC2)nc1	-10.7	-9.1	-4.5	16.4	50.7*	28.7*	69.7*
CC1CCN(C(=O)Cn2c3ccccc3c3nc4n(c(=O)c32)CCCS4)CC1	1.9	-20.0	-16.1	26.3	5.2	x	x
CC(=O)Nc1ccc(NC(=O)COC(=O)c2ccc(S(=O)(=O)N(C)c3ccccc3)cc2)cc1	-0.3	x	x	x	x	x	x
COc1ccccc1NC(=O)c1nc(S(=O)(=O)Cc2ccccc2)ncc1Cl	0.4	26.6	16.6	8.8	32.5*	40.9*	29.5*
CC1CCc2onc(C(=O)O)c2C1 (stereo unspecified)	2.0	-1.8	5.6	9.2	24.1*	9.5	-4.1
O=c1c2[nH]c3cccc(Cl)c3c2ncn1Cc1ccco1	0.0	-12.3	-10.8	4.6	-6.1	x	x
COc1ccc(S(=O)(=O)N2CCc3ccccc32)cc1[N+](=O)[O-]	-9.5	-12.7	5.3	6.7	11.3	x	x
CC(C)CNc1ncnc2c1cnn2Cc1ccccc1Cl	-8.5	-16.3	-17.2	2.9	38.3*	35.7*	24.1*
CCN1CCN(C(=O)c2ccccc2NS(=O)(=O)c2ccc(Cl)cc2)CC1	-5.9	5.0	-10.3	10.8	-3.5	x	x
COc1ccc(C2CC(c3cccc(OC)c3)n3nc(N)nc3N2)cc1 (stereo unspecified)	1.4	-3.9	-9.2	6.2	39.3*	-3.3	-8.8
SMILES	GalR3 antag	OX1R antag-1	CHO parental Ca	OX1R antag-2	GPR7 antag	GPR7 antag conf	MCHR1 antag
CCOc1ccc(N=Nc2c(=O)[nH]n3c(=O)c4c([nH]c23)CCCC4)cc1	-12.6	-11.1	-5.1	14.1	-11.6	x	x
Cc1ccccc1CC1(CO)CCCN(C(=O)c2ccccc2Cl)C1 (stereo unspecified)	-2.7	6.1	-3.3	14.2	33.6*	32.1*	17.7
COCCNC(=O)CN1C(=O)COc2ccc(S(=O)(=O)N3CC(C)CC(C)C3)cc21 (stereo unspecified)	-0.9	-30.6	-19.1	17.1	-7.7	x	x
Cc1ccc(NC(=O)NC(=O)COc2c(F)c(F)cc(F)c2F)c(C)c1	-4.4	-19.3	-5.5	8.8	x	x	x
COc1ccccc1C(=O)Nc1ccnn1C1CCN(CCCc2ccccc2)CC1	-8.7	-30.6	-30.9	6.3	-17.4	x	x
OC(c1ccccc1)(c1ccccc1)C1CCN(CCCOc2ccc(-c3ccc(F)cc3F)cc2)CC1	-5.9	x	x	x	x	x	x
CCOc1ccc(C(=O)Nc2cccc3ncccc23)cc1Br	-8.3	-34.1	-24.1	12.4	25.6*	2.9	9.2
Nc1ncnc2c1ncn2[C@@H]1O[C@H](C(=O)N[C@@H](CO)c2ccccc2)[C@@H](O)[C@H]1O	-5.6	x	x	x	x	x	x
Cc1ccc(S(=O)(=O)N/N=C/c2ccc(C#N)cc2)cc1	-10.7	-12.5	4.8	-3.4	-0.7	x	x
Cc1cc(C(=O)CCC(=O)NCC2COc3ccccc3O2)c(C)s1 (stereo unspecified)	-0.3	-18.8	-8.1	13.1	x	x	x
O=C(c1ccco1)n1nc(-c2ccco2)nc1SCc1ccccc1	-1.9	-10.1	8.6	8.3	-13.0	x	x
O=C(c1cc(-c2ccccc2Cl)on1)N1CCCC1	-10.5	-24.9	-6.5	16.3	26.8*	17.2	7.3
O=C(O)CCN1CCc2ccccc2C1c1cccs1 (stereo unspecified)	-1.0	11.5	8.7	18.2	-2.0	x	x
Cc1sc(NC(=O)C2CCCCC2C(=O)O)c(C(N)=O)c1C (stereo unspecified)	-3.2	-24.3	-6.6	12.2	22.2*	-17.6	2.7
COC(=O)c1cc2c(c3c4cc(F)ccc4n(S(=O)(=O)c4ccc(C)cc4)c13)C(=O)N(c1ccc(OC)cc1)C2	-4.4	x	x	x	x	x	x
O=C(Nc1ccc2ccccc2c1)c1ccccc1O	-8.3	8.6	8.6	54.8*	30.4*	39.2*	52.5*
